Assay results pooled from the literature.
Cell line: DU-145
Read-out: cell growth or viability

COc1cc2c(cc1OS(N)(=O)=O)CCN(Cc1cccc(C(C)=O)c1)C2
GI50 (WST-1; 96 h): 1.85 µM

COc1ccc(C(=O)/C=C/c2c(F)cccc2Cl)cc1S(N)(=O)=O
GI50 (SRB; 48 h): 3.3 µM

COc1ccc(-c2ccc(-c3ccc(C(=N)N)nc3)s2)cc1
GI50: 1.77 µM

COc1ccc(C(=O)/C=C/c2cccc(Br)c2)cc1S(N)(=O)=O
GI50 (SRB; 48 h): 3.6 µM

CCOc1cc(CN2CCc3cc(O)c(OC)cc3C2)cc(OCC)c1OCC
GI50 (WST-1; 96 h): > 100 µM

COc1ccc(C(=O)/C=C/c2cc3c(cc2Br)OCO3)cc1S(N)(=O)=O
GI50 (SRB; 48 h): 3.7 µM

COc1cccc(S(=O)(=O)N2CCc3cc(OS(N)(=O)=O)c(OC)cc3C2)c1
GI50 (WST-1; 96 h): 56.7 µM

COc1cc2c(cc1O)CCN(Cc1cc(Cl)c(OC)c(OC)c1)C2
GI50 (WST-1; 96 h): 0.9 µM

COc1cc2c(cc1O)CCN(C(=O)c1cc(OC)c(OC)c(OC)c1)C2
GI50 (WST-1; 96 h): 0.921 µM

CCc1cc(CN2CCc3cc(OS(N)(=O)=O)c(OC)cc3C2)cc(CC)c1CC
GI50 (WST-1; 96 h): 1.8 µM

COc1cc2c(cc1O)CCN(Cc1cccc(OC)c1OC)C2
GI50 (WST-1; 96 h): > 100 µM

COc1cc2c(cc1O)CCN(Cc1cc(Br)c(OC)c(OC)c1)C2
GI50 (WST-1; 96 h): 0.3 µM

COc1ccc(OC)c(CN2CCc3cc(OS(N)(=O)=O)c(OC)cc3C2)c1
GI50 (WST-1; 96 h): 2.61 µM

COc1cccc(Oc2ccccc2NC(=O)CNC(=O)c2cccc3ccccc23)c1
GI50 (SRB; 48 h): 0.708 µM

S=C([S][Au-][P+](CCCCCC[P+]([Au-][S]C(=S)n1cccn1)(c1ccccc1)c1ccccc1)(c1ccccc1)c1ccccc1)n1cccn1
GI50: 1.31 µM

COc1ccc(C(=O)/C=C/c2cccc3ccccc23)cc1S(N)(=O)=O
GI50 (SRB; 48 h): 2.8 µM

COc1cccc(C(=O)N2CCc3cc(O)c(OC)cc3C2)c1
GI50 (WST-1; 96 h): 31.3 µM

COc1cc2c(cc1OS(N)(=O)=O)CCN(Cc1cc(Cl)c(OC)c(OC)c1)C2
GI50 (WST-1; 96 h): 0.04 µM

COc1ccc(C(=O)/C=C/c2ccc3ccccc3c2)cc1S(N)(=O)=O
GI50 (SRB; 48 h): 3.3 µM
